Screens (PubChem BioAssay)
Shown are actives, neighbours in structure and some others; about 1% of the full set was active somewhere.
RAD52 anneal inh – RAD52 DNA annealing inhibitors, primary screen, biochemical, FRET, single point, set 2 | AID 651710, 2012 | inhibition, % at 18.7 µM | 0.46% of 360,000 active | DNA repair protein RAD52 homolog (Homo sapiens), P43351 | recombinant RAD52 DNA annealing, FRET fluorescence;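 active means every replicate showing at least 50% inhibition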
RAD54 branch – inhibitors of human RAD54 branch migration, primary screen, biochemical, fluorescence, single point; DNA repair and recombination protein RAD54-like (Homo sapiens), Q92698; RAD54 Holliday junction branch migration, FAM/BHQ fluorescence; inhibition, % at 10.4 µM; 0.14% of 360,000 active; AID 602329, 2012;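 active means mean normalized replicate activity at least 40 and at least half of replicates scoring 40 or more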;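 further: 0% = median of neutral control wells and 100% = median of positive control wells; inhibitors cause a drop in the FAM fluorescence signal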
Target sequence (Q92698 whole entry, looked up): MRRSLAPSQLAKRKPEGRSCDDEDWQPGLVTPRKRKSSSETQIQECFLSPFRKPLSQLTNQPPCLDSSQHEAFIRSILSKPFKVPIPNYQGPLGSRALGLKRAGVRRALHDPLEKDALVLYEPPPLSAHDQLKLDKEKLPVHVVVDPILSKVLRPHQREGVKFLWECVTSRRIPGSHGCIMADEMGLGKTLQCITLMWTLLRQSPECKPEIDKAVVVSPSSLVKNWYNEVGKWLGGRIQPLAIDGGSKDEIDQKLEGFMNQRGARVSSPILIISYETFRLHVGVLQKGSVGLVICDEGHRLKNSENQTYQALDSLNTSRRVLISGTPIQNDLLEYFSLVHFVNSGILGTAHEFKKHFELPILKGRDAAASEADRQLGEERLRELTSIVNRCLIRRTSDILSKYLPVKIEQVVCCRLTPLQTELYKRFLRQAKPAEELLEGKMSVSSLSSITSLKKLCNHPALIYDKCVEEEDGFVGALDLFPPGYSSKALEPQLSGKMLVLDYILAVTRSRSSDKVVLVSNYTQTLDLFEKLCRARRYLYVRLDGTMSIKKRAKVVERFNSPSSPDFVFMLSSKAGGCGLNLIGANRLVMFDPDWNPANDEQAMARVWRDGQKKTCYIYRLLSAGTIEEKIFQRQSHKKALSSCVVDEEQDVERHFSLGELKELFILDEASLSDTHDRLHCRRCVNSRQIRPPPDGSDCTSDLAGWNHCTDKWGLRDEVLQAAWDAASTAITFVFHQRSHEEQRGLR
PDI turbidity – inhibitors of human PDI, primary screen, biochemical, turbidity, single point, plate reader | Protein disulfide-isomerase (Homo sapiens), P07237 | PDI insulin aggregation turbidity, A650, 90 min | inhibition, % at 10 µM | 0.052% of 350,000 active | AID 588391, 2011;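 active means mean inhibition across replicates of 30% or more, whatever share of single replicates reach that level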
CAL PDZ FP-1 – CAL PDZ peptide-binding inhibitors, primary screen, biochemical, fluorescence polarization, Cer-tagged CAL PDZ, HTS; purified CAL PDZ, TMR-peptide fluorescence polarization, 1 h; inhibition, % at 20 µM; 0.02% of 330,000 active; AID 504414, 2011;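 active means highest replicate inhibition of at least 40%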;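 further: plate controls were DMSO neutral control wells for no effect and unlabeled competitor peptide control wells for full effect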
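System: tagged CAL PDZ domain. Schedule: 1 h room-temperature incubation prior to read. Signal: fluorescence polarization (mP). Measure: percent inhibition from loss of millipolarization.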
ERp5 inh – inhibitors of ERp5-driven insulin aggregation, primary screen, biochemical, turbidity, absorbance 650 nm, single point | 90 min | 0.05% of 350,000 active | inhibition, % at 9.99 µM | Protein disulfide-isomerase A6 (Homo sapiens), Q15084;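 active means mean replicate inhibition above about 25%, with every replicate also reaching it, limit read from the data, passing the limit was not always enough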
CAL PDZ FP-2 – untagged CAL PDZ binding inhibitors, primary screen, biochemical, fluorescence polarization, HTS | Golgi-associated PDZ and coiled-coil motif-containing protein (Homo sapiens), Q9HD26 | purified CAL PDZ, TMR-peptide fluorescence polarization, 1 h | inhibition, % at 24.9 µM | 0.92% of 300,000 active | AID 602252, 2012;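 active means mean inhibition of at least 30% with at least half of replicates also reaching 30%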;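 further: 0% = DMSO neutral control and 100% = excess unlabeled competitor peptide PRC23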
DNA binder FP – DNA-binding compounds via dye displacement, dose response, artefact control for RAD52 inhibitor project, biochemical, fluorescence polarization, cherry-pick. 8% of 1,000 active. Salmon sperm DNA/acridine orange FP displacement. AC50, µM. shares compounds with RAD52 anneal inh;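 active means fitted half-maximal concentration for signal loss at or below twice the highest dose tested, in every separate run, actives reach about 64 µM in these data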
* marks the source's active call; other numbers are inactive results; i = inactive; ? = inconclusive; . = no result shown.

SMILES | RAD52 anneal inh | RAD54 branch | PDI turbidity | CAL PDZ FP-1 | ERp5 inh | CAL PDZ FP-2 | DNA binder FP
CC1CCCCN1CC(=O)Nc1ccc(N2CCCCCC2)cc1 (centres undefined) | 93* | . | -5 | 1 | 5 | 10 | i
CC(C(=O)NCCN1CCOCC1)c1ccc([N+](=O)[O-])cc1 (centres undefined) | -11 | . | 7 | -3 | 4 | -2 | .
CO[C@H]1CN(C)C(=O)c2cc(NC(=O)C3CCC3)ccc2OC[C@H](C)N(C(=O)NC(C)C)C[C@@H]1C | -4 | 9 | . | . | -5 | . | .
Cc1cc(N2CCN(C)CC2)nc2ccc(NC(=S)N3CCCCCC3)cc12 | 52* | 18 | 5 | 1 | 4 | -2 | i
O=C(Nc1ccccc1)N1C[C@H]2[C@@H](c3ccccc31)[C@H](CO)N2C(=O)Cc1ccccn1 | -10 | 2 | . | . | -2 | . | .
CN(C)CCCn1c(SCC(=O)N2c3ccccc3Sc3ccccc32)nc2ccccc2c1=O | 69* | 6 | 14 | -2 | -5 | -3 | i
C[C@@H]1CN([C@@H](C)CO)C(=O)c2cc(NC(=O)CCCN(C)C)ccc2O[C@H]1CN(C)Cc1ccc2c(c1)OCO2 | -14 | . | . | . | 7 | . | .
Cc1c(C)n(Cc2ccccc2)c2ccc(C(=O)OCCN(C)C)cc12 | 66* | 31 | 7 | 0 | 5 | -5 | i
Cc1ccc(S(=O)(=O)N2CC[C@@H]3[C@H]2c2cc(-c4ccc(C#N)cc4)ccc2N(C)[C@H]3CO)cc1 | -15 | 10 | . | . | 5 | . | .
CCC[C@@H](CN1CCC[C@H]1CN1C(N)=NC[C@H]1CC(C)C)N1C[C@@H](Cc2ccccc2)N(CCCC2CCCC2)C1=N | 58* | 14 | -7 | -2 | -1 | -6 | i
CC(=O)Nc1ccc(SCC(=O)Nc2sccc2C#N)cc1 | -23 | . | -7 | -2 | 5 | 2 | .
CN(C)C(=O)[C@@H]1[C@@H](CO)[C@@H]2Cn3c(ccc(-c4cccnc4)c3=O)[C@H]1N2C(=O)NC1CCCC1 | 5 | 0 | . | . | 6 | . | .
Cc1cccc(C)c1N(CC(=O)N1CCCC1)S(C)(=O)=O | 0 | -5 | 3 | 0 | 2 | . | .
COc1cc(C=C2NC(=O)NC2=O)ccc1O | -9 | -1 | 0 | . | -2 | . | .
CN(Cc1nc2ccccc2c(=O)[nH]1)C(=O)c1cc2c(s1)CCCCC2 | -2 | -5 | -1 | -1 | 3 | -5 | .
Cc1ccc2sc(N(CCCN(C)C)C(=O)c3ccc(S(=O)(=O)N(C)Cc4ccccc4)cc3)nc2c1C | 60* | -5 | 2 | -2 | 2 | -1 | i
COc1cccc(CNC(=O)CN2C(=O)NC(c3ccccc3)(c3ccccc3)C2=O)c1 | -16 | -2 | -5 | -3 | -38 | -5 | .
CCN(C)c1cc2c(c3c1ccn3C)C1CCC2C1 (centres undefined) | 70* | 9 | . | . | 6 | . | i
CCC(C)(C)c1ccc(OCCCC[n+]2cccc(C)c2C)c(C(C)(C)CC)c1 | 66* | 36 | 18 | -1 | . | . | i
Cc1ccccc1Cn1c2ccccc2c2cnn(CC(=O)NCCCN3CCN(C)CC3)c(=O)c21 | 71* | 21 | -8 | 0 | 0 | . | i
CC(=O)c1ccc(OCc2cc(C(=O)N3CCN(c4ccccc4)CC3C)no2)cc1 (centres undefined) | -29 | -10 | 13 | 0 | . | 6 | .
O=C(CN1CCN(C(=O)c2ccco2)CC1)Nc1ccccc1 | -22 | -6 | 9 | -1 | -2 | -5 | .
Oc1ccc2sc(-c3ccccc3O)c(-c3ccc(OCCN4CCCCC4)cc3)c2c1 | 68* | . | . | . | 3 | . | i
CN1CCN(c2ccc(NC(=O)c3ccc(-c4cccc([N+](=O)[O-])c4)o3)cc2)CC1 | 58* | . | 5 | 2 | 2 | -3 | i
CCN1CCN(CCCNC(=O)C2CCN(c3nnc(-n4c(C)ccc4C)s3)CC2)CC1 | 73* | -2 | . | -1 | 4 | . | i
SMILES | RAD52 anneal inh | RAD54 branch | PDI turbidity | CAL PDZ FP-1 | ERp5 inh | CAL PDZ FP-2 | DNA binder FP
CCN(CC)CC(=O)NCC1(c2ccccc2)CCCC1 | 6 | . | -1 | -2 | 1 | 0 | .
COc1ccc(S(=O)(=O)N2CCCCN3[C@H](CO)[C@H](c4ccc(C5=CCCC5)cc4)[C@H]3C2)cc1 | . | 6 | . | . | . | . | .
COc1cc(CNC(C)(C)CO)cc(Br)c1OCc1ccc(Cl)cc1Cl | 55* | . | 4 | -4 | 6 | -1 | i
COc1cc2c(cc1OC)CN1CCc3cc(OC)c(OC)cc3C1C2 (centres undefined) | 74* | 84* | . | . | -2 | . | i
Cc1c(OC(C)C(=O)NCCCN2CCOCC2)ccc2c1oc(=O)c1ccccc12 (centres undefined) | -5 | 3 | -7 | 0 | 3 | 4 | .
C[C@@H]1NC(=O)[C@H](CCCN=C(N)N)NC(=O)c2cc([N+](=O)[O-])cc(I)c2NCCC[C@@H](C(N)=O)NC1=O | 86* | 17 | -2 | 0 | 0 | -3 | i
C[n+]1ccc(/C=C/c2ccccc2O)c2ccccc21 | 54* | . | -1 | 0 | 3 | 2 | 46µM*
CN(CCCCCCCCCCN(C)C(=O)Oc1cccc([N+](C)(C)C)c1)C(=O)Oc1cccc([N+](C)(C)C)c1 | 52* | -5 | 7 | 0 | 2 | 22 | i
O=C(Cn1nc(Cc2cccnc2)c2ccccc2c1=O)Nc1ccccc1F | -11 | -2 | 3 | 1 | -1 | -3 | .
Cc1cc(C)c2nc(C)cc(N/N=C/c3ccc(O)cc3)c2c1 | 94* | 119* | -1 | 15 | 2 | 12 | ?
C[C@H](c1ccccc1)N1C[C@@H](COCc2ccccc2)Oc2cc(N3CC[C@H](N(C)C)C3)ccc2S1(=O)=O | 51* | . | . | . | -1 | . | i
Cc1cc(N2CCNC[C@@H]2C)ccc1N1CCN(Cc2ccccc2)[C@@H](C)C1 | 51* | . | . | . | 2 | . | i
O=C(O)c1cc(-n2nnnc2SCc2ccc([N+](=O)[O-])cc2)ccc1Cl | 105* | -8 | -5 | 0 | 1 | . | i
COc1ccc(NC(=O)Nc2ccc3c(c2)C(=O)N([C@H](C)CO)C[C@H](C)[C@@H](CN(C)Cc2ccccc2)OCCCC[C@@H](C)O3)cc1 | 20 | 8 | . | . | -4 | . | .
CC(=O)Nc1cccc(-c2cc(N3CCN(CCO)CC3)n3nccc3n2)c1 | 57* | -3 | 9 | . | 5 | . | i
